Tests used:
Hepatitis C virus = test: Antiviral activity against HCV genotype 1b I389luc-ubi-neo/NS3-3'/5.1 replicon infected in human Huh5-2 cells assessed as inhibition of virus replication by luciferase assay; assay type: functional, cell-based, Hepacivirus hominis; settings: Huh-5-2
[1] = Selectivity index, ratio of CC50 for human Huh5-2 cells to EC50 for HCV genotype 1b I389luc-ubi-neo/NS3-3'/5.1 replicon infected in human Huh5-2 cells; design: species or system Huh-5-2
[2] = Cytostatic activity against human Huh5-2 cells carrying HCV genotype 1b I389luc-ubi-neo/NS3-3'/5.1 replicon assessed as reduction in metabolic activity after 72 hrs by MTS assay; assay type: ADME, cell-based, Huh-5-2; settings: for CC50: huh-5-2, 72 h
Summary of the method: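 Replicon-bearing Huh-5-2 cells run in parallel with the antiviral read-out; CC50 is the concentration halving MTS bioreduction to formazan, taken as the antimetabolic effect on host cells; mean ± SD from at least three dose–response curves.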

[3] = Cytotoxicity against human Huh5-2 cells carrying HCV genotype 1b I389luc-ubi-neo/NS3-3'/5.1 replicon assessed as cell morphological changes after 72 hrs by microscopic analysis; assay type: cell-based; settings: huh-5-2, 72 h
Summary of the method: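 Huh-5-2 replicon cells examined by microscopy for changes in cell morphology after 72 h of compound treatment.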

[4] = system: Hepatitis C virus isolate HC-J4; test: Inhibition of RNA-dependent RNA polymerase activity of HCV genotype 1b HC-J4 recombinant N-terminal histidine tagged C-terminal 21 aminoacids truncated NS5B polymerase at 50 uM after 1 hr by standard primer dependent elongation assay
Summary of the method: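 Recombinant NS5BCΔ21 genotype 1b in a primer-dependent elongation assay. […] IC50 is the concentration halving enzyme activity in vitro; mean ± SD of two independent experiments in duplicate.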

[5] = Inhibition of RNA-dependent RNA polymerase activity of HCV genotype 1b HC-J4 recombinant N-terminal histidine tagged C-terminal 21 aminoacids truncated NS5B polymerase after 1 hr by standard primer dependent elongation assay; design: species or system Hepatitis C virus isolate HC-J4
Summary of the method: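 Recombinant NS5BCΔ21 genotype 1b in a primer-dependent elongation assay. IC50 is the concentration halving enzyme activity in vitro; mean ± SD of two independent experiments in duplicate.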

[6] = Induction of steatosis in human Huh-9-13 cells assessed as intracellular accumulation of […] lipids at 100 uM by Nile Red staining; assay type: cell-based

| SMILES | EC50 (Hepatitis C virus) [µM] | Ratio CC50/EC50 [1] | CC50 [2] [µM] | Activity [3] | inhibition [4] [%] | IC50 [5] [µM] | EC90 (Hepatitis C virus) [µM] | Activity [6] | CC50 at 72 h [2] [µM] |
| --- | --- | --- | --- | --- | --- | --- | --- | --- | --- |
| CN1c2c(C(=O)Nc3ccc(NS(C)(=O)=O)cc3)nn(-c3ccc(Cl)c(Cl)c3)c2-c2ccccc2S1(=O)=O | 9.7 | >17 | > 168 | Toxic | > 50 | 2.7 |  |  |  |
| CN1c2c(C(=O)Nc3ccc(NS(C)(=O)=O)cc3)nn(-c3ccccc3Cl)c2-c2ccccc2S1(=O)=O | 7.4 | >30 | > 224 | Toxic | > 50 | 17.8 | 20.8 |  |  |
| CN1c2c(C(=O)Nc3ccc(NS(C)(=O)=O)cc3)nn(-c3ccc(Br)cc3)c2-c2ccccc2S1(=O)=O | 7.4 | >22 | > 166 | Toxic | > 50 | 12.1 | 21 |  |  |
| CN1c2c(C(=O)Nc3ccccc3)nn(-c3cccc(F)c3)c2-c2ccccc2S1(=O)=O | 4.5 | 12 | 56 | Toxic | < 50 | > 50 |  |  |  |
| CN1c2c(C(=O)Nc3ccc(NS(C)(=O)=O)cc3)nn(-c3ccccc3C(F)(F)F)c2-c2ccccc2S1(=O)=O | 25 | >7 | > 169 | Toxic | < 50 | > 50 |  |  |  |
| CN1c2c(NC(=O)c3ccc(NS(C)(=O)=O)cc3)nn(-c3cccc(F)c3)c2-c2ccccc2S1(=O)=O | 80.8 | 2.3 | 160 | Toxic | < 50 | > 50 |  |  |  |
| CN1c2c(C(=O)Nc3ccc(NS(C)(=O)=O)cc3)nn(C3CCCCC3)c2-c2ccccc2S1(=O)=O | 4.5 | 9.7 | 44 | Toxic | > 50 | 43 | 11 |  |  |
| Cc1ccc(-n2nc(C(=O)Nc3ccc(NS(C)(=O)=O)cc3)c3c2-c2ccccc2S(=O)(=O)N3C)cc1C | 6.2 | >29 | > 181 | Toxic | < 50 | > 50 | 20 |  |  |
| COc1cccc(-n2nc(C(=O)Nc3ccc(NS(C)(=O)=O)cc3)c3c2-c2ccccc2S(=O)(=O)N3C)c1 | 11 | >16 | > 181 | Toxic | < 50 | > 50 |  |  |  |
| CN1c2c(C(=O)Nc3ccc(NS(C)(=O)=O)cc3)n[nH]c2-c2ccccc2S1(=O)=O | 88.2 | 2.5 | 155 | Toxic | < 50 | > 50 | 65.2 |  |  |
| Cc1ccc(-n2nc(C(=O)Nc3ccc(NS(C)(=O)=O)cc3)c3c2-c2ccccc2S(=O)(=O)N3C)cc1Cl | 7 | >25 | > 175 | Toxic | > 50 | 8 | 37 |  |  |
| CN1c2c(C(=O)Nc3ccc(NS(C)(=O)=O)cc3)nn(-c3ccc(C(F)(F)F)cc3)c2-c2ccccc2S1(=O)=O | 7.3 | >23 | > 169 | Toxic | > 50 | 36.3 | 31.2 |  |  |
| CN1c2c(C(=O)Nc3ccc(NS(C)(=O)=O)cc3)nn(-c3cccc(C(F)(F)F)c3)c2-c2ccccc2S1(=O)=O | 7.7 | >28 | > 211 | Toxic | > 50 | 23.7 | 33.2 |  |  |
| CN1c2c(C(=O)Nc3ccc(NS(C)(=O)=O)cc3)nn(-c3ccc(Cl)c(C(F)(F)F)c3)c2-c2ccccc2S1(=O)=O | 6.4 | >25 | > 160 | Toxic | < 50 | > 50 |  |  |  |
| COc1ccc(-n2nc(C(=O)Nc3ccc(NS(C)(=O)=O)cc3)c3c2-c2ccccc2S(=O)(=O)N3C)cc1 | 8.1 | >28 | > 226 | Non-toxic | < 50 | > 50 | 25 |  |  |
| CN1c2c(C(=O)Nc3ccc(NS(C)(=O)=O)cc3)nn(-c3ccc(Cl)cc3)c2-c2ccccc2S1(=O)=O | 8.1 | >28 | > 224 | Non-toxic | > 50 | 7.9 | 23.3 | Toxic |  |
| CN1c2c(C(=O)Nc3ccc(NS(C)(=O)=O)cc3)nn(-c3ccccc3Br)c2-c2ccccc2S1(=O)=O | 12 | 8.9 | 107 | Toxic | > 50 | 26.5 |  |  |  |
| CN1c2c(C(=O)Nc3ccc(NS(C)(=O)=O)cc3)nn(-c3ccc(F)c(F)c3)c2-c2ccccc2S1(=O)=O | 13.9 | 9.9 | 138 | Toxic | > 50 | 25.4 |  |  |  |
| CN1c2c(C(=O)Nc3ccc(NS(C)(=O)=O)cc3)nn(-c3cccc(Br)c3)c2-c2ccccc2S1(=O)=O | 8.3 | >20 | > 166 | Toxic | > 50 | 7.7 | 26 |  |  |
| CN1c2c(C(=O)Nc3ccc(OCC(N)=O)cc3)nn(-c3cccc(F)c3)c2-c2ccccc2S1(=O)=O | 15 | >13 | > 192 | Toxic | < 50 | > 50 | 34 |  |  |
| CN1c2c(C(=O)Nc3ccc(NS(C)(=O)=O)cc3)nn(-c3cccc(F)c3)c2-c2ccccc2S1(=O)=O |  |  |  |  |  |  |  |  | > 370 |
| Cc1ccccc1-n1nc(C(=O)Nc2ccc(NS(C)(=O)=O)cc2)c2c1-c1ccccc1S(=O)(=O)N2C | 14.3 | >16 | > 233 | Toxic | > 50 | 30.8 |  |  |  |
| Cc1cccc(-n2nc(C(=O)Nc3ccc(NS(C)(=O)=O)cc3)c3c2-c2ccccc2S(=O)(=O)N3C)c1 | 5.1 | >46 | > 233 | Toxic | > 50 | 21.2 | 11.8 |  |  |
| Cc1ccc(-n2nc(C(=O)Nc3ccc(NS(C)(=O)=O)cc3)c3c2-c2ccccc2S(=O)(=O)N3C)cc1 | 4.8 | 39 | > 186 | Non-toxic | > 50 | 14.7 | 19.6 |  |  |

From ChEMBL document CHEMBL3232903, “New pyrazolobenzothiazine derivatives as hepatitis C virus NS5B polymerase palm site I inhibitors” (J Med Chem, 2014)
